Bioassay records: PubChem, several laboratories
GASC-1 inh: blocks human GASC-1 demethylase activity; AID 2099; hit rate 0.069% among 330,000; inhibition, % at 2.35 µM; Q9H3R0; GST-JMJD2C(1-420) H3K9me3 demethylation, DELFIA europium;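 active means more than half of a compound's replicate wells show inhibition beyond 50%, single wells judged on their own value; inconclusive means some, but no more than half, of replicates pass 50% inhibition; inactive means no replicate passes 50% inhibition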;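 further: signal counts dimethyl H3K9 product captured on neutravidin plate; 0% = median of DMSO wells and 100% = 0.3 times that DMSO median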
p-CIP stab down: lowers stability of the mouse p/CIP coactivator protein; Q05BA5; F442A p/CIP-EGFP cells, EGFP fluorescence, 16 h; decrease of EGFP signal, % at 10 µM; hit rate 0.01% among 290,000; AID 1984;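 active means EGFP signal decrease of at least 30% at 10 µM or well 3 SD below plate mean, unless failing retest; inactive means the rest, including hits failing retest or dose response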
VLA-4 inh: inhibition in a human VLA-4 binding assay; P13612; VLA-4 expressing cells, ligand binding flow cytometry; hit rate 0.2% among 330,000; AID 2557; inhibition, % (about 7 µM as worked out from the volumes in the protocol); in the data active means inhibition above about 50%
Arrestin-AP2 inh: inhibitors of human beta-arrestin and AP2 interaction; FITC-arrestin peptide / GST-AP2 beads, flow cytometry; AP2 beta2 appendage carries R879A mutation; hit rate 0.31% among 340,000; inhibition, % at 10 µM;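 active means inhibition above a set limit, near 3 SD of compounds lacking own fluorescence, cut at about 54% in these data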;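 further: plate controls were DMSO wells for no effect and 5 µM unlabelled arrestin peptide for full effect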
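System: GST-AP2 R879A glutathione beads. Medium: PBS with 0.05% Tween 20 and 0.1% BSA. Also added: FITC-arrestin peptide, 50 nM. Incubation: 12 min plus 1 h, RT. Measured by: high-throughput flow cytometry of beads, ex 488, em 535 nm. Evaluation: percent drop in bead-associated FITC signal.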
VLA-4 allo CP: confirmation of allosteric modulators of human VLA-4 integrin; shares compounds with VLA-4 inh; U937 cells, HUTS-21 LIBS mAb binding, flow cytometry; LDV ligand present at threefold Kd; inhibition, % at 6.7 µM; hit rate 2% among 1,300; AID 2813; in the data active means inhibition above about 40%;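 further: 0% = ligand without compound and 100% = no ligand background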
An asterisk follows results filed as active; i = inactive; ? = inconclusive; · = no result given. An excerpt weighted towards active compounds, which were near 0.57% of everything screened.

SMILES	GASC-1 inh	p-CIP stab down	VLA-4 inh	Arrestin-AP2 inh	VLA-4 allo CP
COc1ccccc1-c1sc2ccccc2c1-c1ccc(OCCN2CCCCC2)cc1	·	·	·	-6	0
CCOc1ccc(OCCC(=O)N2CCN(S(=O)(=O)c3ccc(OCC)cc3)CC2)cc1	-1	0	-8	21	·
CCN(C(=O)Cn1c(=O)oc2ccccc21)c1cccc(C(F)(F)F)c1	-5	-2	-10	-8	9
CCOc1ccc(N(CC(=O)Nc2ccc(OC)cc2)S(=O)(=O)c2c(C)[nH]c(=O)[nH]c2=O)cc1	12	-1	57*	8	0
C#CCOc1ccc2c(C)cc(=O)oc2c1	-3	10	52*	4	i
C/C(=N\NC(=O)CSCc1cccc(Br)c1)c1ccc([N+](=O)[O-])cc1	3	-9	51*	33	7
O=C(c1ccco1)N1CCN(C(=O)c2cc(-c3ccccn3)nc3ccc(Cl)cc23)CC1	14	-6	-8	-8	-10
O=C1NC(c2ccccc2)=C(c2nc3ccccc3s2)C(c2ccc(F)cc2)N1 (stereo not drawn)	9	-26	-12	2	·
CC(NC(=O)c1ccccc1F)c1nnc(SCC(=O)Nc2nccs2)n1C (stereo not drawn)	-2	20	-1	13	3
O=C1CCCc2ccccc2N1Cc1cccc(F)c1	-7	1	-9	-8	·
Cc1c(NC(=O)CSc2nc(-c3ccco3)cc(C(F)(F)F)n2)c(=O)n(-c2ccccc2)n1C	16	0	93*	3	i
CCCOc1c(OC)cccc1C1CC(=O)Nc2cc3c(cc21)OCCO3 (stereo not drawn)	2	-14	10	-9	5
CCn1c(SCC(=O)Nc2nc(C)cs2)nnc1C(NC(=O)c1ccccc1Cl)C(C)C (stereo not drawn)	-3	-10	0	-3	-7
COc1ccc(-c2c(-c3ccccc3OC)sc3ccccc23)cc1OC	-7	-12	29	-6	·
CCC(CC)NC(=O)Nc1cccc(C)c1C	39	-10	45	·	8
Cc1ccc(-c2nn3c(C)nnc3c3ccccc23)cc1S(=O)(=O)NC(C)c1ccccc1 (stereo not drawn)	14	-9	92*	14	1
COc1cc(N(C(=O)Cc2cccs2)C(C(=O)NC2CCCCC2)c2cccc(OC)c2OC)ccc1-n1cnnn1 (stereo not drawn)	-4	7	3	-5	·
Nc1cc(C(=O)OCC(=O)NCCC2=CCCCC2)ccc1Cl	-1	·	-19	23	5
Cc1cc(S(=O)(=O)N2CCCCC2)ccc1OCC(=O)Nc1ccccc1	6	-4	3	27	·
O=C(O)c1cccc(NS(=O)(=O)c2cccc3cccnc23)c1	12	-21	50*	-4	18
O=C(Nc1cccc(Cl)c1)Nc1ccccc1C(=O)O	0	-3	8	2	-6
Cc1ccc(SCC(=O)OCC(=O)NC2CCCCCCC2)cc1	3	·	55*	-11	0
CCN(CC)C(=O)c1cc(-c2ccc3c(c2)OCO3)on1	41	-2	55*	25	-6
O=C(CCc1nc2sc3c(c2c(=O)[nH]1)CCCC3)NCCOc1ccccc1	8	·	-1	5	·
CCOC(=O)CSc1ccc2nnc(-c3cccs3)n2n1	-15	2	51*	-1	16
SMILES	GASC-1 inh	p-CIP stab down	VLA-4 inh	Arrestin-AP2 inh	VLA-4 allo CP
CN1C(=O)C(C)(C)c2cc(S(=O)(=O)NCCc3ccc(Cl)cc3)ccc21	-24	-4	-7	15	-5
CCOC(=O)c1[nH]c2ccccc2c1NC(C)=O	-2	0	68*	17	-4
C[C@H](NC(=O)c1nc[nH]c1C(=O)NC1CCN(C(=O)OC(C)(C)C)CC1)C(=O)OC(C)(C)C	-2	-13	9	-1	·
COc1ccc(Cl)cc1NC(=O)COC(=O)C1CC1	5	·	6	-3	·
NC(=O)OCC(O)COc1ccc(Cl)cc1 (stereo not drawn)	·	·	57*	26	-6
CCCCc1ccc(NC(=O)NCc2ccccn2)cc1	21	-8	9	-4	·
Cc1ccc(C(=O)C(OC(=O)c2cnccn2)c2ccccc2)cc1 (stereo not drawn)	-3	-8	48	5	-9
Cc1cc(C)cc(N(CC(=O)Nc2cc(C)ccc2C)S(=O)(=O)c2c(C)[nH]c(=O)[nH]c2=O)c1	-7	-2	5	2	2
